Results pooled from the literature.
Lines come from different studies, so protocols differ.
MTNR1A: Melatonin receptor type 1A (MTNR1A, Homo sapiens, UniProt P48039)
Glucagon receptor: Glucagon receptor (Mus musculus, UniProt Q61606)

Structure (SMILES) | target | test | EC50
COc1ccc2[nH]cc(CCNC(C)=O)c2c1I | MTNR1A | cAMP, agonist, TR-FRET | 229 nM
COc1ccc(CSc2nnc(C3CC3)[nH]2)cc1 | MTNR1A | cAMP, agonist, luciferase | 2.96 nM
Cc1cccnc1C(=O)Nc1ccc(N2C(=O)c3cccc(Cl)c3C2=O)c(Cl)c1 | Metabotropic glutamate receptor 1 (Grm1, Rattus norvegicus, UniProt P23385) | calcium signal, positive allosteric modulator | 367 nM
CC[C@H](C)[C@H](NC(=O)[C@H](Cc1ccccc1)NC(=O)[C@H](CCC(=O)O)NC(=O)[C@H](CCCCN)NC(=O)[C@H](C)NC(=O)[C@H](C)NC(=O)[C@H](CCC(N)=O)NC(=O)CNC(=O)[C@H](CCC(=O)O)NC(=O)[C@H](CC(C)C)NC(=O)[C@H](Cc1ccc(O)cc1)NC(=O)[C@H](CO)NC(=O)[C@H](CO)NC(=O)[C@@H](NC(=O)[C@H](CC(=O)O)NC(=O)[C@H](CO)NC(=O)[C@@H](NC(=O)[C@H](Cc1ccccc1)NC(=O)[C@@H](NC(=O)CNC(=O)[C@H](CCC(=O)O)NC(=O)[C@H](C)NC(=O)[C@@H](N)Cc1c[nH]cn1)[C@@H](C)O)[C@@H](C)O)C(C)C)C(=O)N[C@@H](C)C(=O)N[C@@H](Cc1c[nH]c2ccccc12)C(=O)N[C@@H](CC(C)C)C(=O)N[C@H](C(=O)N[C@@H](CCCCN)C(=O)NCC(=O)N[C@@H](CCCN=C(N)N)C(=O)NCC(=O)O)C(C)C | Glucagon receptor | reporter gene, agonist, luciferase | > 1000 nM
C#CCOCCOCCOCCOc1ccc2c3c1C1CCCC1N3CCNC2 (racemic) | 5-hydroxytryptamine receptor 2C (HTR2C, Homo sapiens, UniProt P28335) | calcium signal, agonist, fluorescence | 647 nM
Clc1sccc1CNc1cccc(-c2nnc[nH]2)c1 | MTNR1A | cAMP, agonist, luciferase | 9300 nM
COCC(CNC(C)=O)c1cccc2ccc(OC)cc12 (stereo not drawn) | MTNR1A | cAMP, agonist, TR-FRET | 21.4 nM
COc1cccc(CN2CCOc3ccc(OC)cc32)c1 | MTNR1A | cAMP, agonist, luciferase | 6.11 nM
CC[C@H](C)[C@H](NC(=O)[C@H](CO)NC(=O)[C@H](Cc1ccc(O)cc1)NC(=O)[C@H](CC(=O)O)NC(=O)[C@H](CO)NC(=O)[C@@H](NC(=O)[C@H](Cc1ccccc1)NC(=O)[C@@H](NC(=O)CNC(=O)[C@H](CCC(=O)O)NC(=O)[C@H](C)NC(=O)[C@@H](N)Cc1ccc(O)cc1)[C@@H](C)O)[C@@H](C)CC)C(=O)N[C@@H](C)C(=O)N[C@@H](CCSC)C(=O)N[C@@H](CC(=O)O)C(=O)N[C@@H](CCCCN)C(=O)N[C@H](C(=O)N[C@@H](CCCNC(=N)N)C(=O)N[C@@H](CCC(N)=O)C(=O)N[C@@H](CCC(N)=O)C(=O)N[C@@H](CC(=O)O)C(=O)N[C@@H](Cc1ccccc1)C(=O)N[C@H](C(=O)N[C@@H](CC(N)=O)C(=O)N[C@@H](Cc1c[nH]c2ccccc12)C(=O)N[C@@H](CC(C)C)C(=O)N[C@@H](CC(C)C)C(=O)N[C@@H](C)C(=O)N[C@@H](CCC(N)=O)C(=O)N[C@@H](CCCNC(=N)N)C(=O)NCC(=O)N[C@@H](CCCCN)C(=O)N[C@@H](CCCCN)C(=O)N[C@@H](CO)C(=O)N[C@@H](CC(=O)O)C(=O)N[C@@H](Cc1c[nH]c2ccccc12)C(=O)N[C@@H](CCCCN)C(=O)N[C@@H](Cc1c[nH]cn1)C(=O)N[C@@H](CC(N)=O)C(=O)N[C@H](C(=O)N[C@H](C(=O)N[C@@H](CCC(N)=O)C(=O)O)[C@@H](C)O)[C@@H](C)CC)C(C)C)[C@@H](C)CC | Glucagon receptor | reporter gene, agonist, luciferase | > 1000 nM
